This excerpt belongs to a sample that is enriched for hits.
HSF-1 act = increases HSF-1 driven luciferase reporter signal; NIH3T3-HGL HSF-1 luciferase reporter, MG132, 8 h; 100% = twice DMSO control signal; activation, % at 9 µM; actives 1.7% (n = 300,000);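 active = mean replicate activation of at least 50% with a set share of replicates each reaching 50%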
L major viab = Leishmania major promastigote growth inhibition. Leishmania major promastigotes, resazurin fluorescence viability. inhibition, % at 10 µM. actives 9% (n = 200,000). AID 1063; in the data active = inhibition above about 50%;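 also: promastigotes grown with compound for 44 hours at 28 °C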
HSF1 inh = HSF1 inhibition; NIH3T3-HGL HSE-luciferase, MG132-induced, luminescence 8 h; active compounds read low; activity change, negative = inhibition, % at 7.5 µM (by protocol); actives 0.77% (n = 300,000);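 active = more than half of replicate wells show activity change below -50%, luminescence cut by over half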;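 also: luciferase reports HSF-1 transcriptional activity via heat shock element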
T cruzi inh = T. cruzi replication inhibition. AID 1885. actives 1.4% (n = 300,000). T. cruzi beta-gal in NIH3T3, luminescence, 90 h. inhibition, % (no concentration beside the values);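 active = mean inhibition across valid replicates above about 55%, limit read from the data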;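 also: signal also drops with host cell toxicity which is not excluded here; higher percent means less beta-gal luminescence so fewer parasites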
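Test system: β-gal T. cruzi (Tulahuen C4) inside NIH/3T3 cells / Quantity: 5,000 cells/well / Measured by: luminescence from GalScreen with 0.05% NP40, read after 60 min / Medium: DMEM plus 2% FBS / Measure: parasite load inhibition, % / Reagent: Tulahuen C4 trypomastigotes, 5000/well / Schedule: co-culture of at least 90 h after 3 h attachment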
Hsp70 activator = switches on Hsp70 transcription; actives 0.04% (n = 200,000); HeLa Hsp70 promoter luciferase reporter, luminescence; scaled: vehicle 0, proteasome-inhibitor control 100%; activation, % at 10 µM; AID 1203;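 active = activation above the mean across all tested compounds plus 3 SD, cutoff set per campaign, cut at about 5.5% in these data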
A number is an active result.

For O=C(Nc1ccccc1)c1sc2cc(C(F)(F)F)cnc2c1-c1cccs1 the results were HSF-1 act inactive, L major viab 58.7, HSF1 inh inactive, T cruzi inh inactive and Hsp70 activator inactive.
COC(=O)N/N=C/c1c(C)c(C(=O)c2ccc(F)cc2)n2ccccc12 was read as HSF-1 act inactive, L major viab inactive, HSF1 inh inactive, T cruzi inh inactive and Hsp70 activator inactive.
For CCCOc1ccc(C(=O)CCN2CCN(C(=O)OCC)CC2)cc1 the results were L major viab 96.1 and Hsp70 activator inactive.
For Cc1ccc(C(C(=O)NC(C)(C)C)N(Cc2ccccc2)C(=O)c2snc(C(N)=O)c2N)o1 (centres undefined) the results were HSF-1 act inactive, L major viab 54, HSF1 inh inactive, T cruzi inh inactive and Hsp70 activator inactive.
Screening CCC(C)(C)n1nnnc1C(c1ccncc1)N1CCC(Cc2ccccc2)CC1 (centres undefined) returned HSF-1 act inactive, L major viab 91, HSF1 inh inactive, T cruzi inh 65 and Hsp70 activator inactive.
For COc1ccc(CNC(=O)C(=O)NCC2OCCCN2S(=O)(=O)c2cccs2)cc1 (centres undefined) the results were HSF-1 act inactive, HSF1 inh inactive and T cruzi inh inactive.
CCN(C(=S)Nc1ccc(C(C)=O)cc1)C1CCCCC1 was read as HSF-1 act inactive, L major viab inactive, HSF1 inh inactive, T cruzi inh inactive and Hsp70 activator inactive.
COc1ccc(OC)c2c(C)c(C)[nH]c12 was read as HSF-1 act inactive, HSF1 inh inactive and T cruzi inh inactive.
For COCc1cc(=O)[nH]c(SCCS(=O)(=O)c2ccc(Cl)cc2Cl)n1 the results were HSF-1 act 78, HSF1 inh inactive and T cruzi inh inactive.
Screening CCOC(=O)c1ccc(NC(=S)Nc2cccc(N)n2)cc1 returned HSF-1 act inactive, HSF1 inh inactive and T cruzi inh inactive.
O=C(C[n+]1ccc2ccccc2c1)c1cccc2ccccc12 was read as HSF-1 act inactive, L major viab inactive, HSF1 inh inactive, T cruzi inh inactive and Hsp70 activator inactive.
Screening CCC(C)c1ccc(-n2c(=O)c3ccccc3n3c(=S)[nH]nc23)cc1 (centres undefined) returned HSF-1 act inactive, HSF1 inh inactive and T cruzi inh inactive.
O=C(CCCN1C(=O)c2cccc3cccc(c23)C1=O)N1CCN(c2ccc(F)cc2)CC1 was read as HSF-1 act inactive, L major viab 58.4, HSF1 inh inactive, T cruzi inh inactive and Hsp70 activator inactive.
For Cc1nn(-c2ccccc2)c(=S)c2ccccc12 the results were HSF-1 act inactive, L major viab 71.0, HSF1 inh inactive, T cruzi inh inactive and Hsp70 activator inactive.
`O=c1c2ccccc2oc2cc(OCc3ccc(F)cc3)cc(O)c12` gave HSF-1 act inactive, HSF1 inh inactive and T cruzi inh inactive.
For CCCCCC(=O)N/N=C/c1ccco1 the results were HSF-1 act inactive, L major viab 77.8, HSF1 inh inactive, T cruzi inh inactive and Hsp70 activator inactive.
For Cc1cc(NC(=O)c2cc([N+](=O)[O-])cc([N+](=O)[O-])c2)no1 the results were HSF-1 act inactive, HSF1 inh inactive and T cruzi inh 55.
Cc1[nH]nc2c1C(c1ccc(-c3ccc(Cl)cc3)o1)C(C#N)=C(N)O2 (centres undefined) was read as HSF-1 act inactive, L major viab 100, HSF1 inh inactive, T cruzi inh inactive and Hsp70 activator inactive.
`COc1ccc(-c2nc3ccc([N+](=O)[O-])cc3[nH]2)cc1` gave HSF-1 act 53.8, L major viab inactive, HSF1 inh inactive, T cruzi inh inactive and Hsp70 activator inactive.
For Cc1cccc(C)c1NC(=O)Cn1nnc(-c2ccc(CN3CCC(C)CC3)cc2)n1 the results were HSF-1 act inactive, L major viab inactive, HSF1 inh inactive, T cruzi inh inactive and Hsp70 activator inactive.
Screening CN(C)S(=O)(=O)c1cccc(NC(=O)c2ccc3nccnc3c2)c1 returned HSF-1 act inactive, HSF1 inh inactive and T cruzi inh inactive.
`Cc1cc(C)n(-c2nc(NCC(C)O)c3c4c(sc3n2)COC(C)(C)C4)n1` (centres undefined) gave HSF-1 act inactive, L major viab inactive, HSF1 inh inactive, T cruzi inh inactive and Hsp70 activator inactive.
`CCOc1ccc(CCNC(=O)C(C)N2C(=O)CC(C)(C)Sc3ccccc32)cc1` (centres undefined) gave HSF-1 act inactive, HSF1 inh inactive and T cruzi inh inactive.
O=C(O)C(=O)/C(=C\c1cccc(Cl)c1)c1ccc2ccccc2n1 was read as HSF-1 act 60, L major viab inactive, HSF1 inh inactive, T cruzi inh inactive and Hsp70 activator inactive.
Screening CCOC(=O)N1CCN(c2ccc(F)cc2[N+](=O)[O-])CC1 returned HSF-1 act inactive, L major viab inactive, HSF1 inh inactive, T cruzi inh inactive and Hsp70 activator inactive.
For COc1ccc(-c2cc(C(F)(F)F)nc(NCc3cccs3)n2)cc1 the results were HSF-1 act inactive, L major viab inactive, HSF1 inh inactive, T cruzi inh 55 and Hsp70 activator inactive.
For CC(=O)c1cc(C#N)c(N2CCCC2)nc1C the results were HSF-1 act inactive, L major viab 100, HSF1 inh inactive, T cruzi inh inactive and Hsp70 activator inactive.
Cc1ccc(NC(=O)CN(c2ccc(Cl)cc2)S(=O)(=O)c2cc([N+](=O)[O-])ccc2Cl)cc1 was read as HSF-1 act inactive, L major viab 59.1, HSF1 inh inactive, T cruzi inh inactive and Hsp70 activator inactive.
Screening CCN1C(=O)C(C(=O)c2ccccc2)SC1=S (centres undefined) returned HSF-1 act inactive, L major viab inactive, HSF1 inh inactive, T cruzi inh inactive and Hsp70 activator inactive.
For COc1cc(/C=C2/N=C(c3ccccc3)OC2=O)c(F)cc1OCc1ccccc1 the results were HSF-1 act inactive, HSF1 inh inactive and T cruzi inh inactive.
O=C(N/N=C/c1ccco1)c1cccc([N+](=O)[O-])c1 was read as HSF-1 act inactive, L major viab inactive, HSF1 inh inactive, T cruzi inh inactive and Hsp70 activator inactive.
`CCN(CC)C(=O)C1CCN(Cc2ccc(OCc3ccccc3)c(OC)c2)CC1` gave HSF-1 act inactive, HSF1 inh inactive and T cruzi inh inactive.
`COCCNC(=S)Nc1ccc2nc(N3CCCC3)cc(C)c2c1` gave HSF-1 act inactive, L major viab 99.9, HSF1 inh inactive, T cruzi inh inactive and Hsp70 activator inactive.
Screening O=C(Nc1ccc(Cl)c(Cl)c1)N1CCC(N2CCCCC2)CC1 returned HSF-1 act inactive, L major viab 91, HSF1 inh inactive, T cruzi inh inactive and Hsp70 activator inactive.

Bioassay records: PubChem, several laboratories
